From ChEMBL document CHEMBL3352559, “Synthesis and pharmacological investigation of aralkyl diamine derivatives as potential triple reuptake inhibitors” (Eur J Med Chem, 2014)

Assays:
[1] = Drug uptake in Sprague-Dawley rat plasma at 0.5 mg/kg iv after 0.50 hrs; assay type: ADME, organism-based; parameters: dose 0.5 mg/kg, route intravenous
Summary of the method: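 Male SD rats, fasted overnight until 6 h post-dose; single 0.5 mg/kg femoral-vein injection; blood drawn into heparin at 5, 15, 30 min, 1, 2 and 4 h; plasma stored at -40 °C; drug levels by LC/MS/MS; noncompartmental parameters.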

[2] = target: Adenosine receptor A1 (Homo sapiens) (UniProt P30542); test: Displacement of [3H]-DPCPX from human adenosine A1 receptor at 10 uM relative to control
Adenosine receptor A1 (Homo sapiens), sequence (P30542 whole entry): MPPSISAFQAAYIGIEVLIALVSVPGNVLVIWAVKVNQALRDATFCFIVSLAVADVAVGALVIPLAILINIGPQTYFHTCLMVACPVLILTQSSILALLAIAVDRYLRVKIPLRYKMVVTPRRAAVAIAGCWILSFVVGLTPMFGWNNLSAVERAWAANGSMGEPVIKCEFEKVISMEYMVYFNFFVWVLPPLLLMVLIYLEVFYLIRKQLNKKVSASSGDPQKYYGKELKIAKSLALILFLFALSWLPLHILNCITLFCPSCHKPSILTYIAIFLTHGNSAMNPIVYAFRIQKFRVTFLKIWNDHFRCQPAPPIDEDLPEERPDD
Summary of the method: (§1)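 Outsourced CNS panel of 55 receptor binding assays run by Cerep. Compound tested at 10 μM, the default primary-binding concentration, with inhibition expressed relative to control. Inhibition above 50% taken as a significant effect.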

[3] = target: Adrenergic receptor alpha-2 (Homo sapiens) (UniProt P08913+P18825+P18089); test: Displacement of [3H]-RX-821002 from alpha-2 adrenergic receptor (unknown origin) at 10 uM relative to control; assay type: protein assay; summary of the method: as §1
[4] = target: Substance-K receptor (Homo sapiens) (UniProt P21452); test: Displacement of [125I]NKA from human NK2 receptor at 10 uM relative to control; summary of the method: as §1
Substance-K receptor (Homo sapiens), sequence (P21452 whole entry): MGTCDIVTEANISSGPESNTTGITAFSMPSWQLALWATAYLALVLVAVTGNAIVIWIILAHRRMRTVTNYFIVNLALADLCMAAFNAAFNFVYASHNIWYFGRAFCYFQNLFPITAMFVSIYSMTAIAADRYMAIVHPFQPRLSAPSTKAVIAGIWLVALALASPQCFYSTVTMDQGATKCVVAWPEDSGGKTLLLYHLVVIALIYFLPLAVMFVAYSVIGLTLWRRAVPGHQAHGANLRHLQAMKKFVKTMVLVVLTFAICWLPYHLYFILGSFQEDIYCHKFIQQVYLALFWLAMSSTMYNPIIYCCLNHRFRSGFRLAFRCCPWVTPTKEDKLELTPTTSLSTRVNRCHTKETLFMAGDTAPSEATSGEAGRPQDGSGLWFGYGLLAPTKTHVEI

[5] = target: 5-hydroxytryptamine receptor 1A (Homo sapiens) (UniProt P08908); test: Displacement of [3H]OHDPAT from human 5-HT1A receptor at 10 uM relative to control; summary of the method: as §1
5-hydroxytryptamine receptor 1A (Homo sapiens), sequence (P08908 whole entry): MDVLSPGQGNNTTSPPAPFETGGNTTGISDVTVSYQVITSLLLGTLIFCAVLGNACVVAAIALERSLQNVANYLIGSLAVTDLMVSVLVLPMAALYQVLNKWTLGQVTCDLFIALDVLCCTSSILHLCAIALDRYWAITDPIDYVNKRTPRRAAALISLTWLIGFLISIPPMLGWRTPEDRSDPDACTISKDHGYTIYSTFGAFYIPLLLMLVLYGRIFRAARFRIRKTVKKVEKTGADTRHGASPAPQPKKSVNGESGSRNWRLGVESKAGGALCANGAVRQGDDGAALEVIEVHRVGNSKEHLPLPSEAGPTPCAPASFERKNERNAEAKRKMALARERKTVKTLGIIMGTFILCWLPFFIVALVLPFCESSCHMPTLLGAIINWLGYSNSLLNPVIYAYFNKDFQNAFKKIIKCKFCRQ

[6] = target: Somatostatin receptor (Homo sapiens) (UniProt P35346+P30874+P31391+P30872+P32745); test: Displacement of [125ITyr11- somatostatin-14 from sst receptor (unknown origin) at 10 uM relative to control; assay type: protein assay; summary of the method: as §1

CN(C)CCC(c1ccc(Cl)c(Cl)c1)N1CCOCC1 (stereo unspecified)
concentration at 0.5 h [1]: 44.5 ng/mL | inhibition [2]: 8.7% | inhibition [3]: 9.6% | inhibition [4]: -7% | inhibition [5]: -0.8% | inhibition [6]: 3.2%
